A number with no mark means an inactive call.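 The calls were made as follows, unless noted: active = growth inhibition above 25% in both replicates, a cutoff set 3 SD above the mean; inconclusive = above 25% in only one replicate; inactive = the rest.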

The first assay can be described thus: growth suppression of yeast trafficking mutant, preliminary HTS, modulators of trafficking downstream of Golgi apparatus project, 1536-format plate, OD 615 nm (AID 637; in the data active = inhibition above about 30%). The settings on record: yeast transport mutant growth, absorbance 615 nm, 18 h; stronger effect = higher value.
`CC(C)Sc1nc2c(c(=O)n1-c1ccc(F)cc1)SCC2`: the inhibition (usually the relative decrease from the control value, in per cent) was -4.35%.
Consider `COc1cccc(C2CC(c3c(Cl)cccc3Cl)n3nc(N)nc3N2)c1` (stereo not drawn), for which the inhibition was -0.98%.
`Cc1cccc(OCCNC(=O)c2ncn[nH]2)c1`: the inhibition was -5.17%.
In the case of `COc1ccc(S(=O)(=O)N2CCN(c3ccc(C)cc3C)CC2)cc1OC`, the inhibition was 2.5%.
As to `CS(=O)(=O)NCCSCc1c(F)cccc1Cl`, the inhibition is -8.06%.
Turning to `CC(C)CCNC(=O)Cn1c(NCCC(C)C)nc2c1c(=O)n(C)c(=O)n2C`, the inhibition was -2.5%.
As to `CCOC(=O)N1CCC(NC(=O)C2CCCN(C(=O)c3cc4sccc4n3C)C2)CC1` (stereo not drawn), the inhibition was -0.83%.
As to `CCOC(=O)N1CCC(NC(=O)c2cc(C(=O)NC3CCCC3)ccc2CO)CC1`, the inhibition is 6%.

The nature of a further assay: OD615 S. cerevisiae growth inhibition, permissive medium, pilot counter-assay, permissive growth control for S. cerevisiae lifespan shortening project (AID 705). The settings on record: OD615, 24 h, at 10 µM, stronger effect = higher value. The gist of the method:
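System: S. cerevisiae with engineered DeaD lifespan system / Measured by: absorbance (optical density) at 615 nm / Read-out: reduction in yeast growth (OD615) / Times: 4 h cell pre-growth, 24 h exposure at 30 °C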
Turning to `CCOC(=O)C1CCN(C(=O)CN(c2ccc(Cl)c(C(F)(F)F)c2)S(C)(=O)=O)CC1`, the growth inhibition is -11.9%.
As for `CCOc1ccccc1C(=O)Nc1cc(=O)n(C)c(=O)n1C`, the growth inhibition is -0.335%.
For the molecule `Cc1ccc(-c2cc3nc4c(c(=O)n3[nH]2)CCCC4)cc1`, the growth inhibition was -17%.
With `CCOC(=O)C(C)Sc1nnc(Cc2cc(=O)[nH]c(=O)[nH]2)n1-c1ccc(Cl)cc1` (stereo not drawn), the growth inhibition was -16.5%.
The same measure, in the same setting: then `c1nc(NCC2CCCO2)c2[nH]cnc2n1` (stereo not drawn), with -10%.
Still for that read-out and setting: then `O=C(Nc1ccc(Cl)cn1)c1cccnc1`, with -8.23%.
With `O=C1c2ccccc2C(=O)N1C/C=C/CN1C(=O)c2ccccc2C1=O`, the growth inhibition is 2.25%.
Still for that read-out and setting: then `O=c1oc2c3c4c(cc2cc1-c1nc2ccccc2[nH]1)CCCN4CCC3`, with 4.75%; and `CCCCC(=O)NCCc1cc2c(C)ccc(C)c2[nH]c1=O`, with -2.27%.
With `O=C(NCc1ccc(F)cc1)c1cc2ccccn2n1`, the growth inhibition was 1.54%.
In the case of `COc1cccc(C2C3=C(N=C4SCC(=O)N42)c2ccccc2CC3)c1OC` (stereo not drawn), the growth inhibition was -15.1%.
For the molecule `CCOC(=O)N1CCC(c2cc(=O)n3[nH]c(C)c(-c4ccc(F)cc4)c3n2)CC1`, the growth inhibition is 2.81%.
Take `C=CCn1c(=O)n(CCOC)c(=O)c2sc3ccccc3c21`: the growth inhibition was -13.3%.
In the case of `Cc1ccc2cc(CCNC(=O)C(C)C)c(=O)[nH]c2c1C`, the growth inhibition is -15.2%.
On the same count and under the same terms, then `COc1ccc(S(=O)(=O)N2CCCC2C(=O)Nc2ccc(O)cc2)cc1` (stereo not drawn), with -1.65%.
In the case of `Cc1cccc(-n2ncc3c(NCc4cccnc4)ncnc32)c1`, the growth inhibition was -8.17%.
Regarding `COc1cccc(NC(=O)C2CCCN(S(=O)(=O)c3cccc4cccnc34)C2)c1` (stereo not drawn), the growth inhibition was -12.6%.
Take `CCc1nnc(NC(=O)COC(=O)CN2C(=O)c3ccccc3C2=O)s1`: the growth inhibition was 2.25%.
Consider `O=C(C1CCN(c2nnc(-n3cccc3)s2)CC1)N1CCc2ccccc2C1`, for which the growth inhibition was 1.58%.
In the case of `Cc1c(C(=O)NC2CC2)oc2ccc(S(=O)(=O)N3CCCCCC3)cc12`, the growth inhibition is -7.49%.
As to `Cc1sc2nc(SCC(=O)NCCO)n(C)c(=O)c2c1C`, the growth inhibition was -9.24%.
Take `S=c1[nH]nc(-c2ccccc2)n1C1C=CCCC1` (stereo not drawn): the growth inhibition was 2.92%.
In the case of `c1ccc(N2CCN(Cc3cn4cccnc4n3)CC2)cc1`, the growth inhibition was -10.3%.
With `CCCCc1ccc(NC(=O)C2CCCO2)cc1` (stereo not drawn), the growth inhibition was 2.46%.
On the same count and under the same terms, then `Cc1[nH]c2ccccc2c(=O)c1CN1CCCCC1`, with -17.1%.
On the same count and under the same terms, then `Cc1ccccc1-n1c(Cn2c(=O)sc3ccccc32)nnc1SCC(=O)N1CCCC1`, with -2.21%; and `COc1ccccc1-n1c(=O)[nH]c2c(C(N)=O)nc(CC(C)C)nc21`, with -15.9%; and `Cc1ccccc1-c1nc(CN2CCC(C(=O)N3CCC(C(N)=O)CC3)CC2)c(C)o1`, with -8.16%.
As to `CCCCN(CC)CCCNC(=O)c1cc2c(=O)n(C)c3ccccc3c2n1C`, the growth inhibition is -8.88%.
On the same count and under the same terms, then `Cc1nn(-c2ccc(F)cc2)c2c1cc(C#N)c1nc3ccccc3n12`, with 1.38%; and `CCCn1c(OC)nc2c1c(=O)n(C)c(=O)n2C`, with -10.7%.
For the molecule `CCOC(=O)Cc1ccc(NS(=O)(=O)c2ccc(SC)cc2)cc1`, the growth inhibition is 6.06%.
For `CC(C)Sc1nc2c(c(=O)n1-c1ccc(F)cc1)SCC2`, the growth inhibition is -4.45%.
`COc1cccc(C2CC(c3c(Cl)cccc3Cl)n3nc(N)nc3N2)c1` (stereo not drawn): the growth inhibition is 4.74%.
In the case of `Cc1cccc(OCCNC(=O)c2ncn[nH]2)c1`, the growth inhibition is -12.5%.
For `COc1ccc(S(=O)(=O)N2CCN(c3ccc(C)cc3C)CC2)cc1OC`, the growth inhibition is 0.1%.
Take `CS(=O)(=O)NCCSCc1c(F)cccc1Cl`: the growth inhibition is -2.46%.
Regarding `CC(C)CCNC(=O)Cn1c(NCCC(C)C)nc2c1c(=O)n(C)c(=O)n2C`, the growth inhibition was -4.12%.
Consider `CCOC(=O)N1CCC(NC(=O)C2CCCN(C(=O)c3cc4sccc4n3C)C2)CC1` (stereo not drawn), for which the growth inhibition was -18%.
Consider `CCOC(=O)N1CCC(NC(=O)c2cc(C(=O)NC3CCCC3)ccc2CO)CC1`, for which the growth inhibition was 3.62%.
